Active and inactive are the calls of the source. No cut-off for these calls is given here.
Experiments:
[1] = Partition coefficient in octanol-buffer at a pH 7.4; type: physicochemical
Outline: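 Distribution between 1-octanol and Na⁺/K⁺-phosphate buffer at pH 7.4, each phase presaturated with the other. Tubes were shaken closed and phases separated by centrifugation. Concentrations were measured by HPLC (C18) with electrochemical detection.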

[2] = Ionization constant in presence of nitrogen; type: physicochemical; conditions: read-out: pKa1
Outline: (§1)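 pKa was determined by the Albert and Serjeant method, as the mean of three to four determinations.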

[3] = Ionization constant in presence of hydroxyl; type: physicochemical; conditions: read-out: pKa2; outline: as §1
D(2) dopamine receptor = D(2) dopamine receptor (Rattus norvegicus, UniProt P61169); test: Potency to displace the specific in vitro binding of [3H]DP-5,6-ADTN to rat striatal membrane; design: species or system Striatum
Sequence of D(2) dopamine receptor (P61169 whole entry): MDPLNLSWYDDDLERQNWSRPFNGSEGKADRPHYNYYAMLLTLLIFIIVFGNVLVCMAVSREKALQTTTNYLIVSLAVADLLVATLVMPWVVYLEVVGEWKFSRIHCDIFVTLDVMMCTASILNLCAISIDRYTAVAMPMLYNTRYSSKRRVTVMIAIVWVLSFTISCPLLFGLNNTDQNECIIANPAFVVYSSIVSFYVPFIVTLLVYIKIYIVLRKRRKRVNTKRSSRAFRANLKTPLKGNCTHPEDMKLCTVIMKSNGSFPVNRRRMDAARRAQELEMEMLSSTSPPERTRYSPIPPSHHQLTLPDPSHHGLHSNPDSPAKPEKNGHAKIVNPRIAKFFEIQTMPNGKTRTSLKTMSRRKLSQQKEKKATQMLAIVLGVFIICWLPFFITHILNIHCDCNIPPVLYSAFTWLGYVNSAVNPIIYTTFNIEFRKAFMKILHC
Outline: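 Homogenized, washed rat striatal membranes were incubated with [³H]-DP-5,6-ADTN. Nonspecific binding was defined with 10⁻⁶ M (+)-butaclamol. Competitor was tested over 10⁻¹¹–10⁻⁴ M, in triplicate.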

Rattus norvegicus [4] = test: In Vivo effect on concentration of DOPAC in rat striatum at dose of 0.4 umol/kg administered intraperitoneally; type: functional
Rattus norvegicus [5] = test: In Vivo effect of agonist on the induction of stereotypy (continuous sniffing behavior in rat) at 0.4 umol/kg; type: functional
Rattus norvegicus [6] = test: In Vivo effect on concentration of HVA in rat striatum at dose of 0.4 umol/kg administered intraperitoneally; type: functional
[7] = molecular target: Dopamine D2 receptor (Bos taurus); test: Potency to displace the specific in vitro binding of [3H]N-0437 to calf striatal membrane
Rattus norvegicus [8] = test: In Vivo effect on concentration of DOPAC in rat striatum at dose of 10 umol/kg administered intraperitoneally; type: functional
Outline: (§2)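 Female Wistar-derived rats (180–220 g) were given drug ip in saline and killed by cervical dislocation 1 h later. Striata were frozen and homogenized in 0.1 M perchloric acid, then centrifuged (3000g, 7 °C, 15 min). DOPAC and HVA were purified on Sephadex G10, separated by RP18 HPLC with electrochemical detection, and expressed as % of control.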

Rattus norvegicus [9] = test: In Vivo effect on concentration of HVA in rat striatum at dose of 10 umol/kg administered intraperitoneally; type: functional; outline: as §2
Rattus norvegicus [10] = test: In Vivo effect of agonist on the induction of stereotypy (continuous sniffing behavior in rat) at 10 umol/kg
Rattus norvegicus [11] = test: In Vivo effect of agonist on the induction of stereotypy (continuous sniffing behavior in rat) at 10 umol/kg; Inactive; type: functional, organism-based
Rattus norvegicus [12] = test: In vivo effect on concentration of DOPAC in rat striatum at dose of 10 umol/kg administered intraperitoneally; type: functional; outline: as §2
Rattus norvegicus [13] = test: In Vivo effect of agonist on the induction of stereotypy (continuous sniffing behavior in rat) ED50
Rattus norvegicus [14] = test: In Vivo effect on concentration of DOPAC in rat striatum at 1 umol/kg; type: functional
Rattus norvegicus [15] = test: In Vivo effect on concentration of HVA in rat striatum at 1 umol/kg; type: functional

CCCN1CCO[C@@H]2c3cccc(O)c3CC[C@H]21
logD [1]: 2.22
pKa [2]: 7.4
pKa [3]: 10.5
IC50 (D(2) dopamine receptor): 75 nM
Control (Rattus norvegicus [4]): 101%
ED50 (Rattus norvegicus [5]): 7.5 mg/kg
Control (Rattus norvegicus [6]): 86%
IC50 [7]: 0.024 µM

CN1CCc2cccc3c2[C@H]1Cc1ccc(O)c(O)c1-3 [APOMORPHINE]
Control (Rattus norvegicus [8]): 48%
Control (Rattus norvegicus [9]): 40%
ED50 (Rattus norvegicus [10]): 2.3 µmol/kg

CCCN1CCO[C@@H]2c3cc(O)ccc3OC[C@H]21
logD [1]: 1.97
pKa [2]: 6.1
pKa [3]: 10.3
IC50 (D(2) dopamine receptor): 3070 nM
Control (Rattus norvegicus [9]): 100%
ED50 (Rattus norvegicus [11]): inactive
Control (Rattus norvegicus [12]): 100%

CCCN1CCO[C@@H]2c3cc(O)ccc3CC[C@H]21 [NAXAGOLIDE]
logD [1]: 2.09
pKa [2]: 7.5
pKa [3]: 10.9
IC50 (D(2) dopamine receptor): 3 nM
Control (Rattus norvegicus [4]): 67%
Control (Rattus norvegicus [6]): 44%
ED50 (Rattus norvegicus [13]): 0.5 µmol/kg

CCCN1CCO[C@@H]2c3cccc(O)c3OC[C@H]21
logD [1]: 1.93
pKa [2]: 5.8
pKa [3]: 10.2
IC50 (D(2) dopamine receptor): 2920 nM
Control (Rattus norvegicus [8]): 108%
Control (Rattus norvegicus [9]): 110%
ED50 (Rattus norvegicus [11]): inactive
IC50 [7]: 8.9 µM

CCCN(CCC)C1CCc2ccc(O)cc2C1 (stereo not given)
logD [1]: 1.45
pKa [2]: 9.4
pKa [3]: 10.7
Control (Rattus norvegicus [14]): 72%
Control (Rattus norvegicus [15]): 56%

CCCN(CCC)C1COc2ccc(O)cc2C1 (stereo not given)
logD [1]: 2.39
pKa [2]: 8.1
pKa [3]: 9.6

CCCN(CCC)C1CCc2c(O)cccc2C1 (stereo not given) [5-OH-DPAT]
logD [1]: 1.53
pKa [2]: 9.4
pKa [3]: 10.9
Control (Rattus norvegicus [14]): 73%
Control (Rattus norvegicus [15]): 60%

CCCN(CCC)C1COc2c(O)cccc2C1 (stereo not given)
logD [1]: 2.44
pKa [2]: 8.2
pKa [3]: 9.9
IC50 (D(2) dopamine receptor): 4 nM
